The source made the active and inactive calls.
Legend:
Rattus norvegicus [1] = assay: Antihypertensive activity in spontaneously hypertensive Wistar kyoto rat assessed as reduction in diastolic arterial pressure at 10 mg/kg, ip administered for 6 hrs and measured every 30 mins post treatment by tail-cuff method; format: functional
Procedure, shortened: (§1)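 Male SHRs (8 weeks, 300 ± 25 g; 6 per group), given compound intraperitoneally once daily at 8 am in 0.5% (w/v) sodium carboxymethyl cellulose/DMSO 3/1 (v/v), 2 mL·kg⁻¹. Vehicle-treated SHR and WKY controls. SBP, DBP and heart rate were measured by tail-cuff on awake, restrained rats before dosing, then every 30 min for 6 h. Values are mean ± SD of four independent experiments.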

Rattus norvegicus [2] = assay: Antihypertensive activity in spontaneously hypertensive Wistar kyoto rat assessed as reduction in systolic arterial pressure at 10 mg/kg, ip administered for 6 hrs and measured every 30 mins post treatment by tail-cuff method; format: functional; procedure, shortened: as §1
H9c2 [3] = assay: Cytoprotective activity against H2O2-induced toxicity in rat H9c2 cells assessed as increase in cell repair at 10 to 80 uM pretreated with compound followed by H2O2 addition and measured after 1 to 8 hrs by giemsa staining based microscopic method; format: functional
Procedure, shortened: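 H9c2 cells were injured with H₂O₂ (400 µM) for 1, 4 or 8 h to give light, medium and heavy damage, in the presence of compound at 10–80 µM. Acetaminophen or ibuprofen served as controls. Viability was measured as mean ± SD of three experiments. SOD and MDA contents were measured as mean ± SD of four experiments. Morphology was assessed by Giemsa staining under light microscopy.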

H9c2 [4] = assay: Cytotoxicity against rat H9c2 cells assessed as reduction in cell viability at 10 to 80 uM incubated for 24 hrs; format: cell-based; conditions: h9c2, 24 h
Procedure, shortened: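 Rat cardiac H9c2 cells were grown in DMEM with 10% FBS and penicillin/streptomycin at 37 °C and 5% CO₂. They were seeded at 5×10⁴ cells/mL and allowed to adhere for 8 h. Cells were exposed to 10, 40 or 80 µM compound for 24 h, and survival was compared with untreated cells.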

[5] = Toxicity in Wistar kyoto rat assessed as swollen gastric mucosal cells at 6.1 mg/kg, ip administered for 14 days by H and E staining based optical microscopic method; format: organism-based; conditions: in vivo, 336 h
Procedure, shortened: (§2)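 WKY rats, 3 per group, were dosed for 14 days, with the compound at 10 mg/kg per dose and the ibuprofen comparator at 6.1 mg/kg. Rats were anaesthetised with ether and killed by cervical dislocation. Stomach and intestine were sectioned at 5-10 µm, stained with haematoxylin and eosin, and examined by optical microscopy.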

Rattus norvegicus [6] = assay: Cardioprotective activity in SHR rat assessed as swollen myocardial interstitial vascular at 10 mg/kg, ip administered for 14 days by TEM analysis; format: functional, organism-based
Procedure, shortened: (§3)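 SHRs were given 10 mg·kg⁻¹ intraperitoneally per day for 14 consecutive days, with an ibuprofen comparator and a normal control. Myocardial tissue was then removed. Sections were HE-stained for light microscopy and also examined by transmission electron microscopy at 6000, 10000 and 20000-fold.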

[7] = Cardiotoxicity in SHR rat assessed as coarser myocardial fiber formation at 10 mg/kg, ip administered for 14 days by H and E staining based microscopic assay; format: toxicity, organism-based; conditions: in vivo, 336 h; procedure, shortened: as §3
[8] = Toxicity in Wistar kyoto rat assessed as hyperemia in intestinal mucosa at 6.1 mg/kg, ip administered for 14 days by H and E staining based optical microscopic method; format: organism-based; conditions: in vivo, 336 h; procedure, shortened: as §2
[9] = Toxicity in Wistar kyoto rat assessed as hyperemia in gastrointestinal tissue at 6.1 mg/kg, ip administered for 14 days by H and E staining based optical microscopic method; format: organism-based; conditions: in vivo, 336 h
Procedure, shortened: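 WKY rats (3 per group) were dosed for 14 days with ibuprofen at 6.1 mg·kg⁻¹ per day or test compound at 10 mg·kg⁻¹. Rats were killed by cervical dislocation after ether anaesthesia. Stomach and intestine were cut into 5–10 µm sections, HE-stained and examined by optical microscopy.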

Rattus norvegicus [10] = assay: Cardioprotective activity in SHR rat assessed as myocardial fibrous submucosal swelling at 10 mg/kg, ip administered for 14 days by TEM analysis; format: functional, organism-based; procedure, shortened: as §3
[11] = Cardiotoxicity in SHR rat assessed as neatly arranged myocardial fibers at 10 mg/kg, ip administered for 14 days by H and E staining based microscopic assay; format: toxicity, organism-based; conditions: in vivo, 336 h; procedure, shortened: as §3
Rattus norvegicus [12] = assay: Cardioprotective activity in SHR rat assessed as ventricular pumping dysfunction at 10 mg/kg, ip administered for 14 days by TEM analysis; format: functional, organism-based; procedure, shortened: as §3
[13] = Toxicity in Wistar kyoto rat assessed as intestinal mucosal edema at 6.1 mg/kg, ip administered for 14 days by H and E staining based optical microscopic method; format: organism-based; conditions: in vivo, 336 h; procedure, shortened: as §2
Rattus norvegicus [14] = assay: Cardioprotective activity in SHR rat assessed as myocardial contraction band formation at 10 mg/kg, ip administered for 14 days by TEM analysis; format: functional, organism-based; procedure, shortened: as §3
Rattus norvegicus [15] = assay: Cardioprotective activity in SHR rat assessed as loosen myocardial fibers at 10 mg/kg, ip administered for 14 days by TEM analysis; format: functional, organism-based; procedure, shortened: as §3
[16] = Cardiotoxicity in SHR rat assessed as appearance of myocardial interstitial collagen fibers at 10 mg/kg, ip administered for 14 days by H and E staining based microscopic assay; format: toxicity, organism-based; conditions: in vivo, 336 h; procedure, shortened: as §3
Rattus norvegicus [17] = assay: Cardioprotective activity in SHR rat assessed as myocardial fiber melting at 10 mg/kg, ip administered for 14 days by TEM analysis; format: functional, organism-based; procedure, shortened: as §3
Rattus norvegicus [18] = assay: Cardioprotective activity in SHR rat assessed as swollen myocardial mitochondria at 10 mg/kg, ip administered for 14 days by TEM analysis; format: functional, organism-based; procedure, shortened: as §3
[19] = Toxicity in Wistar kyoto rat assessed as inflammatory cell infiltration in gastrointestinal tissue at 6.1 mg/kg, ip administered for 14 days by H and E staining based optical microscopic method; format: organism-based; conditions: in vivo, 336 h; procedure, shortened: as §2
[20] = Toxicity in Wistar kyoto rat assessed as inflammatory cell infiltration in gastric mucosa at 6.1 mg/kg, ip administered for 14 days by H and E staining based optical microscopic method; format: organism-based; conditions: in vivo, 336 h; procedure, shortened: as §2
Rattus norvegicus [21] = assay: Cardioprotective activity in SHR rat assessed as myocardial disk dissociation at 10 mg/kg, ip administered for 14 days by TEM analysis; format: functional, organism-based; procedure, shortened: as §3
[22] = Cardiotoxicity in SHR rat assessed as reduction in muscle bundle gaps at 10 mg/kg, ip administered for 14 days by H and E staining based microscopic assay; format: toxicity, organism-based; conditions: in vivo, 336 h; procedure, shortened: as §3
[23] = Cardiotoxicity in SHR rat assessed as increase in muscle bundle gaps at 10 mg/kg, ip administered for 14 days by H and E staining based microscopic assay; format: toxicity, organism-based; conditions: in vivo, 336 h; procedure, shortened: as §3
[24] = Cardiotoxicity in SHR rat assessed as collagen fibers stained in interstitium at 10 mg/kg, ip administered for 14 days by H and E staining based microscopic assay; format: toxicity, organism-based; conditions: in vivo, 336 h; procedure, shortened: as §3

Measured: Activity

C[C@H](CS)C(=O)N1CCC[C@H]1C(=O)O
inactive: Rattus norvegicus [1] | Rattus norvegicus [2]

CC(=O)Nc1ccc(O)cc1 [ACETAMINOPHEN]
Non-Toxic: H9c2 [4]
active: H9c2 [3]

CC(C)Cc1ccc(C(C)C(=O)O)cc1 (configuration not stated) [IBUPROFEN]
Active: [7] | [16] | [22] | [23] | [24]
Non-Toxic: [11] | H9c2 [4]
Toxic: [5] | [8] | [9] | [13] | [19] | [20]
not listed: Rattus norvegicus [1] | Rattus norvegicus [2] | H9c2 [3]
active: all other assays above

COC(=O)C1=C(C)NC(C)=C(C(=O)OC)C1c1ccccc1[N+](=O)[O-]
inactive: Rattus norvegicus [1] | Rattus norvegicus [2]
